Reference: ChEMBL document CHEMBL1150614, “Novel cytotoxic oxygenated C29 sterols from the Colombian marine sponge Polymastia tenax” (J Nat Prod, 2002)
In brackets after ≈: the same amount, converted by molar mass.

How the values were obtained:
Conditions in all cases: read-out: LC50 (the source's name)
A549 = experiment: Cytotoxicity against human A549 cells; assay type: functional
Method in brief: (§1)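 In vitro cytotoxicity assay against the cell line named; values reported as IC50 in µg/mL.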

[1] = Cytotoxicity against human H116 cells; assay type: functional; method in brief: as §1
HT-29 = experiment: Cytotoxicity against human HT-29 cells; assay type: functional; method in brief: as §1
PC-3 = experiment: Cytotoxicity against human PC3 cells; assay type: functional; method in brief: as §1
[2] = Cytotoxicity against mouse MS1 cells; assay type: cell-based; method in brief: as §1

CC[C@H](CC[C@@H](C)[C@H]1CCC2=C3[C@H](O)[C@@H]4O[C@@]45C[C@@H](O)CC[C@]5(C)[C@H]3CC[C@@]21C)C(C)C
CC50 (A549): 5 µg/mL (≈ 11.2 µM)
CC50 [1]: 1 µg/mL (≈ 2.25 µM)
CC50 (HT-29): 1 µg/mL (≈ 2.25 µM)
CC50 (PC-3): 1 µg/mL (≈ 2.25 µM)
CC50 [2]: 0.5 µg/mL (≈ 1.12 µM)

CC[C@H](CC[C@@H](C)[C@H]1CC[C@H]2C3=C(CC[C@]12C)[C@@]1(C)CC[C@H](O)C[C@@]12O[C@H]2[C@H]3O)C(C)C (relative stereo)
CC50 (A549): 1 µg/mL (≈ 2.25 µM)
CC50 [1]: 1 µg/mL (≈ 2.25 µM)
CC50 (HT-29): 1 µg/mL (≈ 2.25 µM)
CC50 (PC-3): 1 µg/mL (≈ 2.25 µM)
CC50 [2]: 0.5 µg/mL (≈ 1.12 µM)
